Measured values reported in ChEMBL document CHEMBL1629640, “Antimicrobial activities of jadomycin B and structurally related analogues” (2009).
Values after ≈ are worked out from the molar mass of the structure shown.

How the values were obtained:
[1] = test system: Staphylococcus aureus; assay: Antimicrobial activity against Staphylococcus aureus C622 by broth microdilution method; assay type: functional
How it was run: (§1)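 Preliminary MIC screen by twofold serial broth microdilution in Mueller-Hinton broth, 0.5% DMSO final, with a DMSO-only control. Overnight mid-log cultures were diluted 100-fold, grown 4 h, then diluted 10−6 and added to wells. Plates were incubated overnight and growth read visually. Inhibition was defined as growth ≤ half of control. Three replicates per strain.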

[2] = test system: Staphylococcus epidermidis; assay: Antimicrobial activity against Staphylococcus epidermidis C960 by CLSI method; assay type: functional
[3] = test system: Pseudomonas aeruginosa; assay: Antimicrobial activity against Pseudomonas aeruginosa H188 by broth microdilution method; assay type: functional
How it was run: (§2)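 Preliminary screen by broth microdilution. Jadomycins dissolved in 100% DMSO and diluted to a 2.56 mg ml−1 working stock in 5% DMSO. First well held 0.5% DMSO final, followed by twofold serial dilutions in broth. A DMSO-only control was included. Strains were grown in Mueller-Hinton broth to mid-log, diluted 100-fold, incubated 4 h, then diluted 10−6. Plates were incubated overnight and growth was read visually. MIC defined as growth ≤ half of control. Three replicates.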

[4] = test system: Enterococcus faecalis; assay: Antimicrobial activity against Enterococcus faecalis C625 by broth microdilution method; assay type: functional; how it was run: as §2
[5] = test system: Staphylococcus aureus; assay: Antimicrobial activity against methicillin-resistant Staphylococcus aureus C623 by broth microdilution method; assay type: functional; how it was run: as §1
[6] = test system: Staphylococcus aureus; assay: Antimicrobial activity against Staphylococcus aureus Becker CP8 by broth microdilution method; assay type: functional; how it was run: as §1
[7] = test system: Staphylococcus aureus; assay: Antimicrobial activity against methicillin-resistant Staphylococcus aureus C623 by CLSI method; assay type: functional
How it was run: (§3)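 MIC by CLSI broth microdilution in cation-adjusted Mueller-Hinton broth at 5 × 10^5 CFU ml−1 final (5 × 10^4 CFU/well).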

[8] = test system: Staphylococcus aureus; assay: Antimicrobial activity against Staphylococcus aureus 305 by broth microdilution method; assay type: functional; how it was run: as §1
[9] = test system: Staphylococcus epidermidis; assay: Antimicrobial activity against Staphylococcus epidermidis isolate C621 by broth microdilution method; assay type: functional; how it was run: as §2
[10] = test system: Staphylococcus aureus; assay: Antimicrobial activity against Staphylococcus aureus 305 by CLSI method; assay type: functional; how it was run: as §3
[11] = test system: Pseudomonas aeruginosa; assay: Antimicrobial activity against Pseudomonas aeruginosa H187 by broth microdilution method; assay type: functional; how it was run: as §2
[12] = test system: Staphylococcus epidermidis; assay: Antimicrobial activity against Staphylococcus epidermidis C960 by broth microdilution method; assay type: functional; how it was run: as §2
[13] = test system: Staphylococcus aureus; assay: Antimicrobial activity against Staphylococcus aureus ATCC 55804 by broth microdilution method
[14] = test system: Bacillus subtilis; assay: Antimicrobial activity against Bacillus subtilis C971 by broth microdilution method; assay type: functional; how it was run: as §2

Compound	MIC [1] [µg/mL]	MIC [2] [µg/mL]	MIC [3] [µg/mL]	MIC [4] [µg/mL]	MIC [5] [µg/mL]	MIC [6] [µg/mL]	MIC [7] [µg/mL]	MIC [8] [µg/mL]	MIC [9] [µg/mL]	MIC [10] [µg/mL]	MIC [11] [µg/mL]	MIC [12] [µg/mL]	MIC [13] [µg/mL]	MIC [14] [µg/mL]
CSCC[C@@H]1C(=O)O[C@H]2c3cc(C)cc(O)c3C3=C(C(=O)c4c(O[C@H]5C[C@@H](O)[C@@H](O)[C@H](C)O5)cccc4C3=O)N12 [JADOMYCIN DM]	2 (≈ 3.52 µM)	2 (≈ 3.52 µM)	> 128	> 128	4 (≈ 7.05 µM)	16 (≈ 28.2 µM)	16 (≈ 28.2 µM)	32 (≈ 56.4 µM)	2 (≈ 3.52 µM)	32 (≈ 56.4 µM)	> 128	< 1	64 (≈ 113 µM)	16 (≈ 28.2 µM)
Cc1cc(O)c2c(c1)[C@@H]1OC(=O)[C@H](Cc3ccccc3)N1C1=C2C(=O)c2cccc(O[C@H]3C[C@@H](O)[C@@H](O)[C@H](C)O3)c2C1=O [JADOMYCIN F]	1 (≈ 1.71 µM)	0.5 (≈ 0.857 µM)	> 128	> 128	1 (≈ 1.71 µM)	8 (≈ 13.7 µM)	8 (≈ 13.7 µM)	4 (≈ 6.85 µM)	2 (≈ 3.43 µM)	4 (≈ 6.85 µM)	> 128	< 1	16 (≈ 27.4 µM)	16 (≈ 27.4 µM)
Cc1cc(O)c2c(c1)[C@@H]1OC(=O)CN1C1=C2C(=O)c2cccc(O[C@H]3C[C@@H](O)[C@@H](O)[C@H](C)O3)c2C1=O [JADOMYCIN G]	64 (≈ 130 µM)	32 (≈ 64.8 µM)	> 128	> 128	32 (≈ 64.8 µM)	32 (≈ 64.8 µM)	> 128	64 (≈ 130 µM)	8 (≈ 16.2 µM)	> 128	> 128	2 (≈ 4.05 µM)	64 (≈ 130 µM)	64 (≈ 130 µM)
Cc1cc(O)c2c(c1)[C@@H]1OC(=O)[C@H](CO)N1C1=C2C(=O)c2cccc(O[C@H]3C[C@@H](O)[C@@H](O)[C@H](C)O3)c2C1=O [JADOMYCIN S]		0.5 (≈ 0.955 µM)	> 128	> 128		8 (≈ 15.3 µM)	32 (≈ 61.1 µM)	8 (≈ 15.3 µM)	4 (≈ 7.64 µM)	32 (≈ 61.1 µM)	> 128	1 (≈ 1.91 µM)	32 (≈ 61.1 µM)	16 (≈ 30.6 µM)
Cc1cc(O)c2c(c1)[C@@H]1OC(=O)[C@H]([C@H](C)O)N1C1=C2C(=O)c2cccc(O[C@H]3C[C@@H](O)[C@@H](O)[C@H](C)O3)c2C1=O [JADOMYCIN T]	8 (≈ 14.9 µM)	1 (≈ 1.86 µM)	> 128	> 128	8 (≈ 14.9 µM)	4 (≈ 7.44 µM)	32 (≈ 59.5 µM)	4 (≈ 7.44 µM)	2 (≈ 3.72 µM)	64 (≈ 119 µM)	> 128	< 1	16 (≈ 29.8 µM)	8 (≈ 14.9 µM)
Cc1cc(O)c2c(c1)[C@@H]1OC(=O)[C@@H](CO)N1C1=C2C(=O)c2cccc(O[C@H]3C[C@@H](O)[C@@H](O)[C@H](C)O3)c2C1=O [JADOMYCIN DS]	8 (≈ 15.3 µM)	2 (≈ 3.82 µM)	> 128	> 128	8 (≈ 15.3 µM)	8 (≈ 15.3 µM)	16 (≈ 30.6 µM)	4 (≈ 7.64 µM)	4 (≈ 7.64 µM)	32 (≈ 61.1 µM)	> 128	1 (≈ 1.91 µM)	16 (≈ 30.6 µM)	16 (≈ 30.6 µM)
